Activity calls are given as the source filed them. No cut-off for these calls is given here.
Tests used:
[1] = biological target: Beta-1 adrenergic receptor (Rattus norvegicus) (UniProt P18090); test: Potency to block Beta-1 adrenergic receptor relative to labetolol
How it was run: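 Rats, iv dosing as HCl salts in three cumulative doses. Antagonism of the tachycardic response to (±)-isoproterenol (0.1 mg/kg iv) was measured. ID50 is the dose giving 50% inhibition of that response (mean ± SEM), with 3-8 animals per compound. Statistics used analysis of variance with Duncan's multiple range test.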

[2] = biological target: Beta-1 adrenergic receptor (Rattus norvegicus) (UniProt P18090); test: Antagonistic activity was determined for 50% inhibition of tachycardia response in anesthetized, normotensive rat at a dose range of 0.03-0.3 mg/kg(iv); assay type: functional, organism-based
How it was run: (§1)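 Anesthetized normotensive rats received the test agent iv as HCl salts in three cumulative doses. The tachycardic response to (±)-isoproterenol (0.1 mg/kg iv) was measured. ID50 is the iv dose giving 50% inhibition of that response, reported as mean ± SEM. Analysis used analysis of variance with Duncan's multiple range statistic.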

Rattus norvegicus [3] = test: Decrease in blood pressure(mm/Hg) was determined after administration of (10 mg/kg/po); 30-32/>4; assay type: functional
Rattus norvegicus [4] = test: Antihypertensive activity was determined before dosing in conscious, spontaneously hypertensive rats(SHR); assay type: functional
How it was run: (§2)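 Blood pressure (mmHg) and heart rate (beats/min) were measured directly in conscious spontaneously hypertensive rats before oral dosing. Groups had n = 4, and values are means ± SEM.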

Rattus norvegicus [5] = test: Change in blood-pressure was determined after 1 hr administration of(10 mg/kg/po) in conscious, spontaneously hypertensive rats(SHR); assay type: functional
How it was run: (§3)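 Conscious spontaneously hypertensive rats (n = 4 per group) were dosed orally at 10 mg/kg as HCl salts, with placebo as a control group. Blood pressure was measured directly, and heart rate was also recorded. Changes from pre-dose values were read at 1, 2, 3 and 4 h and reported as means ± SEM. Analysis used ANOVA with Duncan's multiple range statistic.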

Rattus norvegicus [6] = test: Change in blood-pressure was determined after 2 hr administration of(10 mg/kg/po) in conscious, spontaneously hypertensive rats(SHR); assay type: functional; how it was run: as §3
Rattus norvegicus [7] = test: Change in blood-pressure was determined after 3h administration of(10 mg/kg/po) in conscious, spontaneously hypertensive rats(SHR); assay type: functional; how it was run: as §3
Rattus norvegicus [8] = test: Change in blood-pressure was determined after 4 hr administration of(10 mg/kg/po) in conscious, spontaneously hypertensive rats(SHR); assay type: functional; how it was run: as §3
Rattus norvegicus [9] = test: Change in Heart rate(beats/min) was determined after 1 hr of (10 mg/kg p.o.) administration in conscious, spontaneously hypertensive rats; assay type: functional; how it was run: as §3
Rattus norvegicus [10] = test: Change in Heart rate(beats/min) was determined after 2 hr of (10 mg/kg p.o.) administration in conscious, spontaneously hypertensive rats; assay type: functional; how it was run: as §3
Rattus norvegicus [11] = test: Antihypertensive activity was determined by Heart rate(beats/min) measurement before dosing in conscious, spontaneously hypertensive rats; assay type: functional; how it was run: as §2
Rattus norvegicus [12] = test: Change in Heart rate(beats/min) was determined after 3h of (10 mg/kg p.o.) administration in conscious, spontaneously hypertensive rats; assay type: functional; how it was run: as §3
Rattus norvegicus [13] = test: Change in Heart rate(beats/min) was determined after 4 hr of (10 mg/kg p.o.) administration in conscious, spontaneously hypertensive rats; assay type: functional; how it was run: as §3
Rattus norvegicus [14] = species on record: Rattus norvegicus; test: Potency (vasodilation) relative to labetolol; assay type: functional
[15] = Ratio of Relative potency of beta1/alpha bock values; assay type: functional
[16] = biological target: T1, Adrenergic receptor alpha (Rattus norvegicus) (UniProt P15823+P23944+P43140+P22086+P19328+P22909)
[17] = biological target: Beta-1 adrenergic receptor (Rattus norvegicus) (UniProt P18090); test: Antagonistic activity was determined for 50% inhibition of tachycardia response in anesthetized, normotensive rat at a dose range of 0.3-3 mg/kg(iv); Inactive; assay type: functional, organism-based; how it was run: as §1
Rattus norvegicus [18] = test: Change in blood-pressure was determined after 1 hr administration of (10 mg/kg/po) in conscious, spontaneously hypertensive rats(SHR); assay type: functional; how it was run: as §3
Rattus norvegicus [19] = test: Change in blood-pressure was determined after 2 hr administration of (10 mg/kg/po) in conscious, spontaneously hypertensive rats(SHR); assay type: functional; how it was run: as §3
Rattus norvegicus [20] = test: Change in blood-pressure was determined after 3h administration of (10 mg/kg/po) in conscious, spontaneously hypertensive rats(SHR); assay type: functional; how it was run: as §3
Rattus norvegicus [21] = test: Change in blood-pressure was determined after 4 hr administration of (10 mg/kg/po) in conscious, spontaneously hypertensive rats(SHR); assay type: functional; how it was run: as §3
Rattus norvegicus [22] = test: Decrease in blood pressure(mm/Hg) was determined after administration of (10 mg/kg/po); assay type: functional
How it was run: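 Conscious spontaneously hypertensive rats, n = 4 per group, placebo control. Single oral dose of 10 mg/kg as HCl salt. Blood pressure and heart rate were measured directly before dosing and at 1, 2, 3 and 4 h after. Change from predose is given as mean ± SEM. Statistics used analysis of variance with Duncan's multiple range test.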

[23] = biological target: T1, Adrenergic receptor alpha (Rattus norvegicus); remark: listed apart in the source
[24] = biological target: Beta-1 adrenergic receptor (Rattus norvegicus) (UniProt P18090); test: Antagonistic activity was determined for 50% inhibition of tachycardia response in anesthetized, normotensive rat at a dose range of 0.3-3 mg/kg(iv); assay type: functional, organism-based; how it was run: as §1
Rattus norvegicus [25] = test: Antihypertensive activity was determined before dosing in conscious, spontaneously hypertensive rats(SHR); 12/~1; assay type: functional
[26] = test system: Adrenergic receptor alpha (Rattus norvegicus); test: Relative alpha-adrenergic blocking potency was determined after administration of intravenously
[27] = biological target: Beta-1 adrenergic receptor (Rattus norvegicus) (UniProt P18090); test: Antagonistic activity was determined for 50% inhibition of tachycardia response in anesthetized, normotensive rat at a dose range of 0.1-1(iv); assay type: functional, organism-based; how it was run: as §1
[28] = Ratio of Relative potency of beta1/alpha bock values; 26-39
[29] = biological target: T1, Adrenergic receptor alpha (Rattus norvegicus); remark: listed apart in the source

Sequence of Beta-1 adrenergic receptor (Rattus norvegicus) (P18090 whole entry, looked up): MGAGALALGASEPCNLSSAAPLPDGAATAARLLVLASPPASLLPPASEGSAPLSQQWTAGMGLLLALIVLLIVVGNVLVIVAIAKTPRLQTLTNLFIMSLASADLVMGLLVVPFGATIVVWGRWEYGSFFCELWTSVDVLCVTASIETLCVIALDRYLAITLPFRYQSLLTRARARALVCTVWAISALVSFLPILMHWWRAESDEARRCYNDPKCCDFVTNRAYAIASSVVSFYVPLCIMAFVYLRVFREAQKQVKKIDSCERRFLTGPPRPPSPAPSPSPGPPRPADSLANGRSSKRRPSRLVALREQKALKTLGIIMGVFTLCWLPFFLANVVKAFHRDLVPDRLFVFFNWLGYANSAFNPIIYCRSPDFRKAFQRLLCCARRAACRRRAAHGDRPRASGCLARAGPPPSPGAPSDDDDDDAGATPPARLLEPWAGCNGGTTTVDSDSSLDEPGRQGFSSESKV

SMILES: C[C@H](CCc1ccccc1)NC[C@H](O)c1ccc(O)c(C(N)=O)c1.Cl [DILEVALOL HYDROCHLORIDE]
- Relative potency [1]: 3.5
- ID50 [2]: 0.07 mg/kg
- Decrease in blood pressure (Rattus norvegicus [3]): >30
- BP (Rattus norvegicus [4]): 160 mmHg
- Change in BP (Rattus norvegicus [5]): -26 mmHg
- Change in BP (Rattus norvegicus [6]): -26 mmHg
- Change in BP (Rattus norvegicus [7]): -29 mmHg
- Change in BP (Rattus norvegicus [8]): -27 mmHg
- Heart rate (Rattus norvegicus [9]): -47 beats min-1
- Heart rate (Rattus norvegicus [10]): -41 beats min-1
- Heart rate (Rattus norvegicus [11]): 378 beats min-1
- Heart rate (Rattus norvegicus [12]): -55 beats min-1
- Heart rate (Rattus norvegicus [13]): -45 beats min-1
- Relative potency (Rattus norvegicus [14]): 7
- Ratio [15]: > 500
- ID50 [16]: 35 mg/kg

SMILES: C[C@@H](CCc1ccccc1)NC[C@@H](O)c1ccc(O)c(C(N)=O)c1.Cl
- Relative potency [1]: 0
- ID50 [17]: inactive
- BP (Rattus norvegicus [4]): 159 mmHg
- Change in BP (Rattus norvegicus [18]): 4 mmHg
- Change in BP (Rattus norvegicus [19]): 10 mmHg
- Change in BP (Rattus norvegicus [20]): 11 mmHg
- Change in BP (Rattus norvegicus [21]): 8 mmHg
- Heart rate (Rattus norvegicus [9]): 8 beats min-1
- Heart rate (Rattus norvegicus [10]): 1 beats min-1
- Heart rate (Rattus norvegicus [11]): 356 beats min-1
- Heart rate (Rattus norvegicus [12]): -4 beats min-1
- Heart rate (Rattus norvegicus [13]): -7 beats min-1
- Decrease in blood pressure (Rattus norvegicus [22]): 0
- ID50 [23]: 4.8 mg/kg

SMILES: C[C@H](CCc1ccccc1)NC[C@@H](O)c1ccc(O)c(C(N)=O)c1.Cl
- ID50 [24]: 5 mg/kg
- BP (Rattus norvegicus [4]): 158 mmHg
- Decreace in BP (Rattus norvegicus [25]): 12 mmHg
- Change in BP (Rattus norvegicus [18]): -12 mmHg
- Change in BP (Rattus norvegicus [19]): -5 mmHg
- Change in BP (Rattus norvegicus [20]): -4 mmHg
- Change in BP (Rattus norvegicus [21]): -3 mmHg
- Heart rate (Rattus norvegicus [9]): -9 beats min-1
- Heart rate (Rattus norvegicus [10]): -16 beats min-1
- Heart rate (Rattus norvegicus [11]): 359 beats min-1
- Heart rate (Rattus norvegicus [12]): -34 beats min-1
- Heart rate (Rattus norvegicus [13]): -39 beats min-1
- ID50 [23]: 1.3 mg/kg
- Relative potency [26]: 5.1

SMILES: CC(CCc1ccccc1)NCC(O)c1ccc(O)c(C(N)=O)c1 (centres undefined) [LABETALOL]
- Relative potency [1]: 1
- ID50 [27]: 0.25 mg/kg
- Decrease in blood pressure (Rattus norvegicus [3]): >30
- BP (Rattus norvegicus [4]): 160 mmHg
- Change in BP (Rattus norvegicus [18]): -29 mmHg
- Change in BP (Rattus norvegicus [19]): -22 mmHg
- Change in BP (Rattus norvegicus [20]): -20 mmHg
- Change in BP (Rattus norvegicus [21]): -20 mmHg
- Heart rate (Rattus norvegicus [9]): -13 beats min-1
- Heart rate (Rattus norvegicus [10]): -18 beats min-1
- Heart rate (Rattus norvegicus [11]): 362 beats min-1
- Heart rate (Rattus norvegicus [12]): -27 beats min-1
- Heart rate (Rattus norvegicus [13]): -23 beats min-1
- Relative potency (Rattus norvegicus [14]): 1
- ID50 [23]: 7.1 mg/kg
- Ratio [28]: 26

SMILES: C[C@@H](CCc1ccccc1)NC[C@H](O)c1ccc(O)c(C(N)=O)c1.Cl
- Relative potency [1]: < 0.06
- ID50 [24]: 4.1 mg/kg
- BP (Rattus norvegicus [4]): 164 mmHg
- Change in BP (Rattus norvegicus [18]): -5 mmHg
- Change in BP (Rattus norvegicus [19]): -2 mmHg
- Change in BP (Rattus norvegicus [20]): 6 mmHg
- Change in BP (Rattus norvegicus [21]): 8 mmHg
- Heart rate (Rattus norvegicus [9]): 7 beats min-1
- Heart rate (Rattus norvegicus [10]): 5 beats min-1
- Heart rate (Rattus norvegicus [11]): 362 beats min-1
- Heart rate (Rattus norvegicus [12]): -8 beats min-1
- Heart rate (Rattus norvegicus [13]): 6 beats min-1
- Decrease in blood pressure (Rattus norvegicus [22]): 0
- ID50 [29]: inactive

Source: ChEMBL document CHEMBL1121973, “Synthesis and comparison of some cardiovascular properties of the stereoisomers of labetalol” (1982)
